# Article PMC2219267 (The Journal of General Physiology, 1996)
# Experiments:
# band 3 [1] = target: T1, band 3 (Homo sapiens, UniProt P02730); experiment: 125I iodide influx into red blood cells; assay type: cell-based
# T1 sequence (P02730 1-911): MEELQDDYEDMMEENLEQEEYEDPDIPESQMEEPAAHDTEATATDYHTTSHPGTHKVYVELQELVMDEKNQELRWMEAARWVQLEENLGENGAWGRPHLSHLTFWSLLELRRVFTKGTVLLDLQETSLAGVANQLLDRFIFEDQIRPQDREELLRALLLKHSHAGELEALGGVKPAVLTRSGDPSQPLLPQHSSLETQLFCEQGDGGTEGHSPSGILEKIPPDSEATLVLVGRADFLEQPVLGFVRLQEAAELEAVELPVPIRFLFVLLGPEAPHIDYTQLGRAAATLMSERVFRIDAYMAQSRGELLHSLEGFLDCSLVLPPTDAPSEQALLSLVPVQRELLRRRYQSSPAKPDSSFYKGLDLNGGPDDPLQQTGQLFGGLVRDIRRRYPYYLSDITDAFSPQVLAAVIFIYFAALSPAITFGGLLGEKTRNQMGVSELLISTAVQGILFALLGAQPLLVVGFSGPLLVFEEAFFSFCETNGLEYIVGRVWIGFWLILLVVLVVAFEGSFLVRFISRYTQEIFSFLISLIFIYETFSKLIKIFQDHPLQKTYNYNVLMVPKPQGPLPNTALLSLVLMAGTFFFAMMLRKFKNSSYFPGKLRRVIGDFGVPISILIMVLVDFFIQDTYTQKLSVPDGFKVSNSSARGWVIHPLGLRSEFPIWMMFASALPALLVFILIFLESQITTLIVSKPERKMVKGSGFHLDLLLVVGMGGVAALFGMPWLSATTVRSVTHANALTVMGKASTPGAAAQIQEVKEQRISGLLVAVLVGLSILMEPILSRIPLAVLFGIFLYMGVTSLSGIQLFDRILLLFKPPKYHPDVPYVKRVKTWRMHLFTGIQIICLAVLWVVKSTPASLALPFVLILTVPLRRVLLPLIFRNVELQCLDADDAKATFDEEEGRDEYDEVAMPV
# Procedure, shortened: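 Heparinised human blood was washed three times in 150 KH (150 mM KCl, 24 mM sucrose, 20 mM Hepes, pH 7.2 at 0°C), with white cells aspirated, then held at 50% hematocrit. DIDS-treated cells received a 2 mM DIDS stock. Media mixed sucrose, KCl and KI with 5 mM buffer. Above pHo 11, cells were nystatin-loaded to 300 mM Cl-, and CAPS-buffered media were used.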
# band 3 [2] = target: T1, band 3; experiment: 36Cl exchange flux inhibition in red blood cells, Dixon plots; assay type: cell-based; conditions: for ID50 for iodide in the medium with low Cl- concentration: 0°C; for DS·Clo (Dixon slope times [Clo]) / Dixon slope (DS) for Io inhibition of Cl- exchange / High/low: DS·Clo at the highest [Clo] divided by that at the given [Clo]: sucrose
smiles,measurement,setting,value
"[I-].[K+] [iodide, potassium iodide]",I- influx as % of Cl- efflux,"band 3 [1]; no citrate, [Clo] 0.28 mM, [Io] 2.2 mM, 0°C",less than 6%
same,half-saturation concentration for Io activation of I- influx,"band 3 [1]; pH 10.6, 1.65 mM [Clo]",26.4 ± 1.8 mM
same,I- influx as % of Cl- efflux,"band 3 [1]; pH 11.5, 53 mM [Io], 16.5 mM [Clo]",16%
same,I- influx as % of Cl- efflux,"band 3 [1]; pHo 10.6, 1.65 mM [Clo], up to 15 mM [Io]",less than 10%
same,ID50 for iodide in the medium with low Cl- concentration,"band 3 [2]; exp 60, pHo 7.2, Hepes, Cli 129 mM, low Clo 2.0 mM",2.77 mM
same,DS·Clo (Dixon slope times [Clo]),"band 3 [2]; exp 60, pHo 7.2, Clo 2 mM",0.0823
same,Dixon slope (DS) for Io inhibition of Cl- exchange,"band 3 [2]; exp 60, pHo 7.2, Clo 2 mM",0.0412
same,High/low: DS·Clo at the highest [Clo] divided by that at the given [Clo],"band 3 [2]; exp 60, pHo 7.2, Clo 2 mM",4.69
same,DS·Clo (Dixon slope times [Clo]),"band 3 [2]; exp 60, pHo 7.2, Clo 150 mM",0.386
same,Dixon slope (DS) for Io inhibition of Cl- exchange,"band 3 [2]; exp 60, pHo 7.2, Clo 150 mM",0.00257
same,ID50 for iodide in the medium with low Cl- concentration,"band 3 [2]; exp 60, pHo 10.7, CHES, Cli 129 mM, low Clo 2.0 mM",12.9 mM
same,DS·Clo (Dixon slope times [Clo]),"band 3 [2]; exp 60, pHo 10.7, Clo 2 mM",0.1169
same,Dixon slope (DS) for Io inhibition of Cl- exchange,"band 3 [2]; exp 60, pHo 10.7, Clo 2 mM",0.0584
same,High/low: DS·Clo at the highest [Clo] divided by that at the given [Clo],"band 3 [2]; exp 60, pHo 10.7, Clo 2 mM",1.79
same,DS·Clo (Dixon slope times [Clo]),"band 3 [2]; exp 60, pHo 10.7, Clo 150 mM",0.2096
same,Dixon slope (DS) for Io inhibition of Cl- exchange,"band 3 [2]; exp 60, pHo 10.7, Clo 150 mM",0.0014
same,ID50 for iodide in the medium with low Cl- concentration,"band 3 [2]; exp 60a, pHo 7.2, Hepes, Cli 149 mM, low Clo 1.0 mM",2.44 mM
same,DS·Clo (Dixon slope times [Clo]),"band 3 [2]; exp 60a, pHo 7.2, Clo 1 mM",0.0509
same,Dixon slope (DS) for Io inhibition of Cl- exchange,"band 3 [2]; exp 60a, pHo 7.2, Clo 1 mM",0.0509
same,High/low: DS·Clo at the highest [Clo] divided by that at the given [Clo],"band 3 [2]; exp 60a, pHo 7.2, Clo 1 mM",6.67
same,DS·Clo (Dixon slope times [Clo]),"band 3 [2]; exp 60a, pHo 7.2, Clo 150 mM",0.339
same,Dixon slope (DS) for Io inhibition of Cl- exchange,"band 3 [2]; exp 60a, pHo 7.2, Clo 150 mM",0.00226
same,ID50 for iodide in the medium with low Cl- concentration,"band 3 [2]; exp 60a, pHo 10.7, CHES, Cli 149 mM, low Clo 2.0 mM",22.6 mM
same,DS·Clo (Dixon slope times [Clo]),"band 3 [2]; exp 60a, pHo 10.7, Clo 2 mM",0.1078
same,Dixon slope (DS) for Io inhibition of Cl- exchange,"band 3 [2]; exp 60a, pHo 10.7, Clo 2 mM",0.0539
same,High/low: DS·Clo at the highest [Clo] divided by that at the given [Clo],"band 3 [2]; exp 60a, pHo 10.7, Clo 2 mM",2.13
same,DS·Clo (Dixon slope times [Clo]),"band 3 [2]; exp 60a, pHo 10.7, Clo 150 mM",0.2300
same,Dixon slope (DS) for Io inhibition of Cl- exchange,"band 3 [2]; exp 60a, pHo 10.7, Clo 150 mM",0.00153
same,ID50 for iodide in the medium with low Cl- concentration,"band 3 [2]; exp 61, pHo 11.6, CAPS, Cli 131 mM, low Clo 50 mM",34.9 mM
same,DS·Clo (Dixon slope times [Clo]),"band 3 [2]; exp 61, pHo 11.6, Clo 50 mM",0.2858
same,Dixon slope (DS) for Io inhibition of Cl- exchange,"band 3 [2]; exp 61, pHo 11.6, Clo 50 mM",0.00572
same,High/low: DS·Clo at the highest [Clo] divided by that at the given [Clo],"band 3 [2]; exp 61, pHo 11.6, Clo 50 mM",0.94
same,DS·Clo (Dixon slope times [Clo]),"band 3 [2]; exp 61, pHo 11.6, Clo 150 mM",0.2682
same,Dixon slope (DS) for Io inhibition of Cl- exchange,"band 3 [2]; exp 61, pHo 11.6, Clo 150 mM",0.00179
same,ID50 for iodide in the medium with low Cl- concentration,"band 3 [2]; exp 61a, pHo 11.6, CAPS, Cli 144 mM, low Clo 28 mM",46.6 mM
same,DS·Clo (Dixon slope times [Clo]),"band 3 [2]; exp 61a, pHo 11.6, Clo 27.5 mM",0.2089
same,Dixon slope (DS) for Io inhibition of Cl- exchange,"band 3 [2]; exp 61a, pHo 11.6, Clo 27.5 mM",0.0076
same,High/low: DS·Clo at the highest [Clo] divided by that at the given [Clo],"band 3 [2]; exp 61a, pHo 11.6, Clo 27.5 mM",0.77
same,DS·Clo (Dixon slope times [Clo]),"band 3 [2]; exp 61a, pHo 11.6, Clo I10 mM",0.1613
same,Dixon slope (DS) for Io inhibition of Cl- exchange,"band 3 [2]; exp 61a, pHo 11.6, Clo I10 mM",0.00147
same,ID50 for iodide in the medium with low Cl- concentration,"band 3 [2]; exp 64, pHo 8.66, CHES, Cli 138 mM, low Clo 0.9 mM",3.06 mM
same,ID50 for iodide in the medium with low Cl- concentration,"band 3 [2]; exp 64, pHo 9.9, CHES, Cli 138 mM, low Clo 2.2 mM",7.48 mM
same,ID50 for iodide in the medium with low Cl- concentration,"band 3 [2]; exp 64a, pHo 8.66, CHES, Cli 137 mM, low Clo 0.9 mM",2.24 mM
same,ID50 for iodide in the medium with low Cl- concentration,"band 3 [2]; exp 64a, pHo 9.9, CHES, Cli 137 mM, low Clo 2.2 mM",7.57 mM
same,ID50 for iodide in the medium with low Cl- concentration,"band 3 [2]; exp 67, pHo 8.5, CHES, Cli 144 mM, low Clo 0.6 mM",2.18 mM
same,ID50 for iodide in the medium with low Cl- concentration,"band 3 [2]; exp 70, pHo 7.2, Hepes, Cli 147 mM, low Clo 0.6 mM",1.47 mM
same,DS·Clo (Dixon slope times [Clo]),"band 3 [2]; exp 70, pHo 7.2, Clo 0.59 mM",0.0584
same,Dixon slope (DS) for Io inhibition of Cl- exchange,"band 3 [2]; exp 70, pHo 7.2, Clo 0.59 mM",0.0996
same,High/low: DS·Clo at the highest [Clo] divided by that at the given [Clo],"band 3 [2]; exp 70, pHo 7.2, Clo 0.59 mM",5.52
same,DS·Clo (Dixon slope times [Clo]),"band 3 [2]; exp 70, pHo 7.2, Clo 110 mM",0.322
same,Dixon slope (DS) for Io inhibition of Cl- exchange,"band 3 [2]; exp 70, pHo 7.2, Clo 110 mM",0.00293
same,ID50 for iodide in the medium with low Cl- concentration,"band 3 [2]; exp 70, pHo 8.5, CHES, Cli 147 mM, low Clo 0.6 mM",1.82 mM
same,ID50 for iodide in the medium with low Cl- concentration,"band 3 [2]; exp 72, pHo 8.0, Hepes, Cli 129 mM, low Clo 0.9 mM",1.82 mM
same,ID50 for iodide in the medium with low Cl- concentration,"band 3 [2]; exp 72, pHo 9.2, CHES, Cli 129 mM, low Clo 0.9 mM",4.19 mM
same,ID50 for iodide in the medium with low Cl- concentration,"band 3 [2]; exp 74, pHo 8.5, CHES, Cli 156 mM, low Clo 1.1 mM",2.10 mM
same,ID50 for iodide in the medium with low Cl- concentration,"band 3 [2]; exp 80, pHo 9.2, CHES, Cli 142 mM, low Clo 0.9 mM",3.88 mM
same,ID50 for iodide in the medium with low Cl- concentration,"band 3 [2]; exp 81, pHo 8.5, Hepes, Cli 142 mM, low Clo 0.6 mM",2.31 mM
same,ID50 for iodide in the medium with low Cl- concentration,"band 3 [2]; exp 81, pHo 10, CHES, Cli 142 mM, low Clo 1.7 mM",7.81 mM
same,ID50 for iodide in the medium with low Cl- concentration,"band 3 [2]; exp 82, pHo 10, CHES, Cli 138 mM, low Clo 1.7 mM",9.85 mM
